Data on nine compounds can be found in ChEMBL document CHEMBL4396915, “Synthesis of new thiazolyl-pyrazolyl-1,2,3-triazole derivatives as potential antimicrobial agents” (2019).

Assay type in all cases: functional
Assay [1] deals with Candida albicans. As to the kind of experiment: Antifungal activity against Candida albicans NCIM 3100 assessed as zone of inhibition at 80 ug/well incubated for 48 to 72 hrs by agar well diffusion method. The following applies: for zone of inhibition at 80 µg/disc: read-out: IZ. Summed up:
(§1)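 Fungi kept on potato dextrose agar slants and grown in potato dextrose broth. 500 microlitres of 48-72 h spore suspension swabbed onto Mueller Hinton agar. Compounds in DMSO loaded into 5 mm wells, with a DMSO vehicle plate and fluconazole/ravuconazole positive-control plate. Incubated 48-72 h at 30 C. Clear zone measured in mm, mean of five replicates.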
(In general: A growth-free zone around the sample is the usual read-out of agar diffusion tests.)

For assay [2], the system named is Rhodotorula glutinis. As to the kind of experiment: Antifungal activity against Rhodotorula glutinis NCIM 3168 assessed as zone of inhibition at 80 ug/well incubated for 48 to 72 hrs by agar well diffusion method. The settings on record: for zone of inhibition at 80 µg/disc: read-out: IZ. Summed up:
as §1

Assay [3] has as its system Escherichia coli. In words: Antibacterial activity against Escherichia coli NCIM 2574 assessed as zone of inhibition at 80 ug/well incubated for 24 to 48 hrs by agar well diffusion method. The following applies: for zone of inhibition at 80 µg/disc: read-out: IZ. In outline:
(§2)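 Strains from NCIM kept on nutrient agar slants at 4 C and grown overnight at 37 C in nutrient broth. 500 microlitres of 24-48 h culture swabbed onto nutrient agar. Compounds in DMSO loaded into 5 mm wells, with a DMSO vehicle plate and streptomycin reference. Incubated 24-48 h at 37 C. Zone of inhibition measured in mm and averaged over 4 replicates.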

Assay [4] concerns Staphylococcus epidermidis. As to the kind of experiment: Antibacterial activity against Staphylococcus albus NCIM 2178 assessed as zone of inhibition at 80 ug/well incubated for 24 to 48 hrs by agar well diffusion method. The settings on record: for zone of inhibition at 80 µg/disc: read-out: IZ. Summed up: as §2
Assay [5] relates to Proteus mirabilis. In words: Antibacterial activity against Proteus mirabilis NCIM 2388 assessed as zone of inhibition at 80 ug/well incubated for 24 to 48 hrs by agar well diffusion method. Summed up: as §2
The test system of assay [6] is Aspergillus niger. In words: Antifungal activity against Aspergillus niger NCIM 504 assessed as zone of inhibition at 80 ug/well incubated for 48 to 72 hrs by agar well diffusion method. The following applies: for zone of inhibition at 80 µg/disc: read-out: IZ. In outline: as §1
Assay [7] concerns Rhodotorula glutinis. In words: Antifungal activity against Rhodotorula glutinis NCIM 3168 assessed as inhibition of fungal growth incubated for 48 to 72 hrs by broth microdilution susceptibility method. Summed up:
(§3)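 Tube micro-dilution in Sabouraud liquid medium. Stocks were made in DMSO and serially diluted twofold in broth to final […]. Tubes inoculated with organisms grown in potato dextrose broth and held 48-72 h at 30 C. MIC is the lowest concentration with no growth. DMSO and uninoculated-media controls were included, in triplicate.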

For assay [8], the system named is Aspergillus niger. As to the kind of experiment: Antifungal activity against Aspergillus niger NCIM 504 assessed as inhibition of fungal growth incubated for 48 to 72 hrs by broth microdilution susceptibility method. Summed up:
as §3
(In general: Broth dilution looks for growth in wells or tubes with falling amounts of substance.)

For assay [9], the system named is Candida albicans. As to the kind of experiment: Antifungal activity against Candida albicans NCIM 3100 assessed as inhibition of fungal growth incubated for 48 to 72 hrs by broth microdilution susceptibility method. Summed up: as §3

Values after ≈ are worked out from the molar mass of the structure shown. Active and inactive are the calls of the source.

The term MIC denotes the smallest concentration in the dilution series that meets the test's criterion for growth inhibition.

With `CN[C@@H]1[C@H](O[C@H]2[C@H](O[C@H]3[C@H](O)[C@@H](O)[C@H](N=C(N)N)[C@@H](O)[C@@H]3N=C(N)N)O[C@@H](C)[C@]2(O)C=O)O[C@@H](CO)[C@H](O)[C@H]1O` [STREPTOMYCIN], the “inhibition zone (IZ)” value in [1], in [2] and in [6] was “inactive” throughout. Moreover, the results for the zone of inhibition at 80 µg/disc in assay [3], in [4] and in assay [5] (read-out: IZ) were 25 mm, 21.6 mm and 18.5 mm, respectively.
Consider `Cc1nc(-c2ccccc2)sc1-c1nn(-c2ccccc2)cc1-c1cn(Cc2ccc(F)cc2)nn1`, for which the MIC in assay [7], in assay [8] and in assay [9] was 125 µg/mL (≈ 254 µM) throughout. The zone of inhibition at 80 µg/disc in assay [1] amounted to 15.8 mm; in [2], 14.6 mm; in assay [3] it was 11 mm; in assay [4], 10 mm; in assay [6], 16.4 mm. In addition, the “inhibition zone (IZ)” value in assay [5] is “inactive”.
Consider `Cc1nc(-c2ccc(Cl)cc2)sc1-c1nn(-c2ccccc2)cc1-c1cn(Cc2ccc(Cl)cc2)nn1`, for which the MIC was 62.5 µg/mL (≈ 115 µM) in assay [7] and 125 µg/mL (≈ 230 µM) in assay [8]. Also, the zone of inhibition at 80 µg/disc in assay [1] was 11.3 mm; in assay [2] it was 14 mm; in assay [3], 9.8 mm; in assay [4], 11.5 mm; in assay [6], 12.3 mm. Besides, in assay [5], the “inhibition zone (IZ)” value was “inactive”. The MIC result in [9] is “inactive”.
Regarding `Cc1nc(-c2ccc(F)cc2)sc1-c1nn(-c2ccccc2)cc1-c1cn(Cc2ccc(Cl)cc2)nn1`, the MIC stood at 125 µg/mL (≈ 237 µM) in [7] and 31.2 µg/mL (≈ 59.3 µM) in [8]. Moreover, the zone of inhibition at 80 µg/disc worked out at 10.4 mm in [1], 14.5 mm in assay [2], 11.8 mm in [4] and 13.5 mm in assay [6]. In addition, the “inhibition zone (IZ)” value in assay [3] and in [5] was “inactive” in each case. For the same compound, the MIC result in [9] is “inactive”.
As for `Cc1ccc(Cn2cc(-c3cn(-c4ccccc4)nc3-c3sc(-c4ccccc4)nc3C)nn2)cc1`, the MIC entry in assay [7] and in [9] was “inactive” each time. Moreover, the zone of inhibition at 80 µg/disc was 11.8 mm in assay [1], 19.5 mm in assay [2], 10 mm in assay [3] and 14 mm in assay [6]. Further, the MIC in [8] came to 31.2 µg/mL (≈ 64 µM). The “inhibition zone (IZ)” value in assay [4] and in assay [5] was “inactive” in each case.
Consider `Cc1nc(-c2ccc(Br)cc2)sc1-c1nn(-c2ccccc2)cc1-c1cn(Cc2ccc(F)cc2)nn1`, for which the values for the MIC in assay [7], in assay [8] and in assay [9] were 62.5 µg/mL (≈ 109 µM), 62.5 µg/mL (≈ 109 µM) and 125 µg/mL (≈ 219 µM), respectively. Also, the zone of inhibition at 80 µg/disc came out at 12 mm in [1]; 11.7 mm in [2]; 11.8 mm in assay [3]; 12 mm in [4]; 17 mm in assay [6]. For the same compound, the “inhibition zone (IZ)” value in assay [5] was “inactive”.
`OC(Cn1cncn1)(Cn1cncn1)c1ccc(F)cc1F` [FLUCONAZOLE]: the MIC in [7], in assay [8] and in assay [9] was 7.81 µg/mL (≈ 25.5 µM) in each case. The zone of inhibition at 80 µg/disc in [1] stood at 20.2 mm; in assay [2], 25.3 mm; in [6], 18.4 mm. Also, the “inhibition zone (IZ)” value in [3], in assay [4] and in assay [5] was “inactive” throughout.
As for `Cc1nc(-c2ccc(Cl)cc2)sc1-c1nn(-c2ccccc2)cc1-c1cn(Cc2ccc(Br)cc2)nn1`, the figures for the MIC in [7], in assay [8] and in assay [9] were 62.5 µg/mL (≈ 106 µM), 62.5 µg/mL (≈ 106 µM) and 250 µg/mL (≈ 425 µM), respectively. Moreover, the zone of inhibition at 80 µg/disc came to 17.6 mm in assay [1]; 18.8 mm in assay [2]; 11 mm in [3]; 11.8 mm in [4]; 12 mm in assay [6]. In addition, the “inhibition zone (IZ)” value in assay [5] is “inactive”.
As to `Cc1nc(-c2ccccc2)sc1-c1nn(-c2ccccc2)cc1-c1cn(Cc2ccccc2)nn1`, the MIC entry in assay [7], in [8] and in [9] was “inactive” throughout. In addition, the “inhibition zone (IZ)” value in [5] is “inactive”.
